Data as given in ChEMBL document CHEMBL4130374, “Discovery of 9H-purins as potential tubulin polymerization inhibitors: Synthesis, biological evaluation and structure-activity relationships” (Eur J Med Chem, 2017).

Key:
K562 = test: Antiproliferative activity against human K562 cells after 48 hrs by MTT assay; type: functional; settings: K562, 48 h
Procedure, shortened: (§1)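 Log-phase cells, harvested by trypsinization, seeded 24 h, then exposed to a range of compound concentrations for 48 h. Culture in RPMI 1640 with 4% FBS, penicillin/streptomycin, 37°C, 5% CO2. DMSO below 1% final; 5-Fu as positive control. Readout is MTT (0.5 mg/mL, 4 h), formazan dissolved in DMSO, absorbance at 570 nm. GI50 = 50% growth inhibition versus untreated cells; means ± SD of at least two independent experiments.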

AGS [1] = test: Antiproliferative activity against human AGS cells after 48 hrs by MTT assay; type: functional; procedure, shortened: as §1
SH-SY5Y [2] = test: Antiproliferative activity against human SH-SY5Y cells after 48 hrs by MTT assay; type: functional; procedure, shortened: as §1
SH-SY5Y [3] = test: Potency index, ratio of 5-Fu GI50 to test compound GI50 for human SH-SY5Y cells; type: functional
[4] = Cytotoxicity against mouse HT22 cells after 48 hrs by MTT assay; type: cell-based, HT-22
Procedure, shortened: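 MTT readout after 48 h exposure; CC50 is the 50% cytotoxic concentration, mean of three repeated experiments.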

Tubulin (Sus scrofa) = test: Inhibition of pig brain tubulin polymerization at 10 uM by spectrophotometry relative to control
[5] = Selectivity ratio of GI50 for human AGS cells to GI50 for human SH-SY5Y cells; type: functional
[6] = Selectivity index, ratio of GI50 for mouse HT22 cells to GI50 for human SH-SY5Y cells; type: toxicity; settings: HT22 cells and SH-SY5Y cells, read-out: RatioGI50
[7] = Selectivity ratio of GI50 for human K562 cells to GI50 for human SH-SY5Y cells; type: functional
AGS [8] = test: Cell cycle arrest in human AGS cells assessed as accumulation at G2/M phase at 0.25 uM after 24 hrs by propidium iodide staining based flow cytometry (reference value: 9.18%); type: functional
Procedure, shortened: (§2)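 Cells washed twice in ice-cold PBS, fixed in ice-cold 70% ethanol, treated with 0.1 mg/mL RNase, stained with propidium iodide. Phase distribution determined by flow cytometry.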

AGS [9] = test: Cell cycle arrest in human AGS cells assessed as accumulation at S phase at 2 uM after 24 hrs by propidium iodide staining based flow cytometry (reference value: 37.94%); type: functional; procedure, shortened: as §2
AGS [10] = test: Induction of apoptosis in human AGS cells assessed as necrotic cells at 0.5 uM after 24 hrs by Annexin V-FITC/propidium iodide-double staining based flow cytometry (reference value: 0.40%); type: functional
AGS [11] = test: Cell cycle arrest in human AGS cells assessed as accumulation at G2/M phase at 0.5 uM after 24 hrs by propidium iodide staining based flow cytometry (reference value: 9.18%); type: functional; procedure, shortened: as §2
AGS [12] = test: Cell cycle arrest in human AGS cells assessed as accumulation at G0/G1 phase at 0.25 uM after 24 hrs by propidium iodide staining based flow cytometry (reference value: 52.87%); type: functional; procedure, shortened: as §2
AGS [13] = test: Cell cycle arrest in human AGS cells assessed as accumulation at G2/M phase at 1 uM after 24 hrs by propidium iodide staining based flow cytometry (reference value: 9.18%); type: functional; procedure, shortened: as §2
AGS [14] = test: Induction of apoptosis in human AGS cells assessed as viable cells at 0.25 uM after 24 hrs by Annexin V-FITC/propidium iodide-double staining based flow cytometry (reference value: 69.90%); type: functional; settings: read-out: Activity
AGS [15] = test: Cell cycle arrest in human AGS cells assessed as accumulation at G2/M phase after 24 hrs by propidium iodide staining based flow cytometry; type: functional; procedure, shortened: as §2
AGS [16] = test: Induction of apoptosis in human AGS cells assessed as viable cells at 0.5 uM after 24 hrs by Annexin V-FITC/propidium iodide-double staining based flow cytometry (reference value: 69.90%); type: functional; settings: read-out: Activity
AGS [17] = test: Cell cycle arrest in human AGS cells assessed as accumulation at S phase at 0.25 uM after 24 hrs by propidium iodide staining based flow cytometry (reference value: 37.94%); type: functional; procedure, shortened: as §2
AGS [18] = test: Cell cycle arrest in human AGS cells assessed as accumulation at S phase at 0.5 uM after 24 hrs by propidium iodide staining based flow cytometry (reference value: 37.94%); type: functional; procedure, shortened: as §2
AGS [19] = test: Cell cycle arrest in human AGS cells assessed as accumulation at G0/G1 phase at 1 uM after 24 hrs by propidium iodide staining based flow cytometry (reference value: 52.87%); type: functional; procedure, shortened: as §2
AGS [20] = test: Induction of apoptosis in human AGS cells after 24 hrs by Annexin V-FITC/propidium iodide-double staining based flow cytometry; type: functional, cell-based
AGS [21] = test: Induction of apoptosis in human AGS cells assessed as late apoptotic cells at 0.25 uM after 24 hrs by Annexin V-FITC/propidium iodide-double staining based flow cytometry (reference value: 16.90%); type: functional
AGS [22] = test: Induction of apoptosis in human AGS cells assessed as early apoptotic cells at 0.25 uM after 24 hrs by Annexin V-FITC/propidium iodide-double staining based flow cytometry (reference value: 12.80%); type: functional
AGS [23] = test: Induction of apoptosis in human AGS cells assessed as necrotic cells at 0.25 uM after 24 hrs by Annexin V-FITC/propidium iodide-double staining based flow cytometry (reference value: 0.40%); type: functional
AGS [24] = test: Cell cycle arrest in human AGS cells assessed as accumulation at G0/G1 phase at 2 uM after 24 hrs by propidium iodide staining based flow cytometry (reference value: 52.87%); type: functional; procedure, shortened: as §2
[25] = Selectivity index, ratio of GI50 for mouse HT22 cells to GI50 for human AGS cells; type: toxicity; settings: HT22 cells and AGS cells, read-out: RatioGI50
AGS [26] = test: Cell cycle arrest in human AGS cells assessed as accumulation at G0/G1 phase at 0.5 uM after 24 hrs by propidium iodide staining based flow cytometry (reference value: 52.87%); type: functional; procedure, shortened: as §2
AGS [27] = test: Cell cycle arrest in human AGS cells assessed as accumulation at G2/M phase at 2 uM after 24 hrs by propidium iodide staining based flow cytometry (reference value: 9.18%); type: functional; procedure, shortened: as §2
AGS [28] = test: Induction of apoptosis in human AGS cells assessed as late apoptotic cells at 0.5 uM after 24 hrs by Annexin V-FITC/propidium iodide-double staining based flow cytometry (reference value: 16.90%); type: functional
AGS [29] = test: Cell cycle arrest in human AGS cells assessed as accumulation at S phase at 1 uM after 24 hrs by propidium iodide staining based flow cytometry (reference value: 37.94%); type: functional; procedure, shortened: as §2
AGS [30] = test: Induction of apoptosis in human AGS cells assessed as early apoptotic cells at 0.5 uM after 24 hrs by Annexin V-FITC/propidium iodide-double staining based flow cytometry (reference value: 12.80%); type: functional
AGS [31] = test: Cell cycle arrest in human AGS cells assessed as accumulation at S phase at 50 nM after 24 hrs by propidium iodide staining based flow cytometry (reference value: 37.94%); type: functional; procedure, shortened: as §2
AGS [32] = test: Cell cycle arrest in human AGS cells assessed as accumulation at G2/M phase at 50 nM after 24 hrs by propidium iodide staining based flow cytometry (reference value: 9.18%); type: functional; procedure, shortened: as §2
AGS [33] = test: Cell cycle arrest in human AGS cells assessed as accumulation at G0/G1 phase at 50 nM after 24 hrs by propidium iodide staining based flow cytometry (reference value: 52.87%); type: functional; procedure, shortened: as §2

COc1cc(Cn2cnc3c(Cl)ncnc32)cc(OC)c1OC
GI50 (K562): > 50 µM
GI50 (AGS [1]): > 50 µM
GI50 (SH-SY5Y [2]): > 100 µM

COc1ccc(N(C)c2ncnc3c2ncn3C)cc1
GI50 (K562): > 100 µM
GI50 (AGS [1]): > 100 µM
GI50 (SH-SY5Y [2]): > 100 µM

COc1ccc(N(C)c2nc(Cl)nc3[nH]cnc23)cc1
GI50 (K562): > 100 µM
GI50 (AGS [1]): 30 µM
GI50 (SH-SY5Y [2]): > 100 µM

COc1ccc(Cn2cnc3c(N(C)c4ccc(OC)cc4)nc(Cl)nc32)cc1
GI50 (K562): > 100 µM
GI50 (AGS [1]): > 100 µM
GI50 (SH-SY5Y [2]): 31 µM

COc1ccc(Cn2cnc3c(Cl)ncnc32)cc1
GI50 (K562): > 50 µM
GI50 (AGS [1]): 29 µM
GI50 (SH-SY5Y [2]): > 50 µM

COc1ccc(N(C)c2ncnc3c2ncn3Cc2cc(OC)c(OC)c(OC)c2)cc1
GI50 (K562): > 100 µM
RatioGI50 (SH-SY5Y [3]): 46
GI50 (AGS [1]): > 100 µM
CC50 at 48 h [4]: 23 µM
inhibition (Tubulin (Sus scrofa)): 20%
GI50 (SH-SY5Y [2]): 0.26 µM
RatioGI50 [5]: >230
selectivity ratio [6]: 88
RatioGI50 [7]: >230

COc1ccc(N(C)c2nc(Cl)nc3c2ncn3C)cc1
Activity (AGS [8]): 10.11%
GI50 (K562): 2.3 µM
Activity (AGS [9]): 14.87%
Activity (AGS [10]): 0.85%
GI50 (AGS [1]): 0.26 µM
Activity (AGS [11]): 12.68%
Activity (AGS [12]): 50.11%
CC50 at 48 h [4]: > 100 µM
Activity (AGS [13]): 25.18%
inhibition (Tubulin (Sus scrofa)): 41%
viability at 0.25 µM (AGS [14]): 63.5%
Activity (AGS [15]): Dose-dependent effect
viability at 0.5 µM (AGS [16]): 59.2%
GI50 (SH-SY5Y [2]): 3.4 µM
Activity (AGS [17]): 39.78%
Activity (AGS [18]): 39.98%
Activity (AGS [19]): 36.62%
Activity (AGS [20]): Dose-dependent effect
Activity (AGS [21]): 23.8%
selectivity ratio [6]: 23
Activity (AGS [22]): 10.45%
Activity (AGS [23]): 2.25%
Activity (AGS [24]): 21.64%
selectivity ratio [25]: 430
Activity (AGS [26]): 47.34%
Activity (AGS [27]): 63.49%
Activity (AGS [28]): 27.6%
Activity (AGS [29]): 38.2%
Activity (AGS [30]): 12.35%

COc1ccc(Cn2cnc3c(N(C)c4ccc(OC)cc4)ncnc32)cc1
GI50 (K562): > 100 µM
GI50 (AGS [1]): > 100 µM
GI50 (SH-SY5Y [2]): 27 µM

COc1ccc(N(C)c2nc(Cl)nc3c2ncn3Cc2ccc(OC)c(OC)c2)cc1
GI50 (K562): 27 µM
GI50 (AGS [1]): 56 µM
inhibition (Tubulin (Sus scrofa)): 25%
GI50 (SH-SY5Y [2]): 7.3 µM

COc1ccc(N(C)c2ncnc3[nH]cnc23)cc1
GI50 (K562): > 100 µM
GI50 (AGS [1]): > 100 µM
GI50 (SH-SY5Y [2]): > 100 µM

COc1ccc(Cn2cnc3c(Cl)nc(Cl)nc32)cc1OC
GI50 (K562): 7 µM
GI50 (AGS [1]): 11 µM
inhibition (Tubulin (Sus scrofa)): 22%
GI50 (SH-SY5Y [2]): 5.5 µM

COc1ccc(N(C)c2ncnc3c2ncn3Cc2cc(OC)cc(OC)c2)cc1
GI50 (K562): 42 µM
GI50 (AGS [1]): > 100 µM
GI50 (SH-SY5Y [2]): > 100 µM

COc1cc(Cn2cnc3c(Cl)nc(Cl)nc32)cc(OC)c1
GI50 (K562): 4.6 µM
GI50 (AGS [1]): 3.8 µM
CC50 at 48 h [4]: > 100 µM
inhibition (Tubulin (Sus scrofa)): 13%
GI50 (SH-SY5Y [2]): 1.7 µM

COc1cc(Cn2cnc3c(Cl)nc(Cl)nc32)cc(OC)c1OC
GI50 (K562): 4.3 µM
GI50 (AGS [1]): 9.4 µM
inhibition (Tubulin (Sus scrofa)): 13%
GI50 (SH-SY5Y [2]): 9.6 µM

COc1ccc(N(C)c2nc(Cl)nc3c2ncn3Cc2cc(OC)cc(OC)c2)cc1
GI50 (K562): 42 µM
GI50 (AGS [1]): 69 µM
GI50 (SH-SY5Y [2]): > 100 µM

COc1ccc(Cn2cnc3c(Cl)ncnc32)cc1OC
GI50 (K562): > 50 µM
GI50 (AGS [1]): > 100 µM
GI50 (SH-SY5Y [2]): > 100 µM

COc1ccc(Cn2cnc3c(Cl)nc(Cl)nc32)cc1
GI50 (K562): 36 µM
GI50 (AGS [1]): 19 µM
inhibition (Tubulin (Sus scrofa)): 25%
GI50 (SH-SY5Y [2]): 7.7 µM

COc1ccc(N(C)c2ncnc3c2ncn3Cc2ccc(OC)c(OC)c2)cc1
GI50 (K562): > 100 µM
RatioGI50 (SH-SY5Y [3]): 28
GI50 (AGS [1]): > 100 µM
CC50 at 48 h [4]: > 100 µM
inhibition (Tubulin (Sus scrofa)): 18%
GI50 (SH-SY5Y [2]): 0.43 µM
RatioGI50 [5]: >230
selectivity ratio [6]: 230
RatioGI50 [7]: >230

O=c1[nH]cc(F)c(=O)[nH]1 [FLUOROURACIL]
GI50 (K562): 19 µM
GI50 (AGS [1]): 25 µM
GI50 (SH-SY5Y [2]): 12 µM

COc1cc(Cn2cnc3c(Cl)ncnc32)cc(OC)c1
GI50 (K562): > 100 µM
GI50 (AGS [1]): > 100 µM
GI50 (SH-SY5Y [2]): > 100 µM

COc1cc2c(c(OC)c1OC)-c1ccc(OC)c(=O)cc1[C@@H](NC(C)=O)CC2 [COLCHICINE]
Activity (AGS [31]): 12.58%
Activity (AGS [32]): 86.22%
GI50 (K562): 0.02 µM
GI50 (AGS [1]): 0.04 µM
GI50 (SH-SY5Y [2]): 0.04 µM
Activity (AGS [33]): 1.2%

COc1ccc(N(C)c2nc(Cl)nc3c2ncn3Cc2cc(OC)c(OC)c(OC)c2)cc1
GI50 (K562): 41 µM
GI50 (AGS [1]): 85 µM
inhibition (Tubulin (Sus scrofa)): 12%
GI50 (SH-SY5Y [2]): 3 µM
